Columns and labels:
[1] = species: Mus musculus; assay: Effect on body temperature in ICR mouse assessed as inhibition of nicotine-induced hypothermic response; assay type: functional
Outline: (§1)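 Male ICR mice (20–25 g) were used to test blockade of acute nicotine effects (tail-flick, hot-plate, locomotor activity, body temperature). At least four doses of test compound were given, with at least eight mice per dose group. Results were expressed as AD50 (mg/kg) with confidence limits, or as % effect at the highest dose tested.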

[2] = target: Nicotinic acetylcholine receptor alpha-1/beta-1 (Homo sapiens, UniProt P02708+P11230); assay: Antagonist activity at human alpha1beta1 nAChR in HEK293 cells assessed as inhibition of carbamylcholine-induced radiolabeled Rb ion efflux; assay type: functional, cell-based
Nicotinic acetylcholine receptor alpha-1/beta-1, sequence (P02708 whole entry): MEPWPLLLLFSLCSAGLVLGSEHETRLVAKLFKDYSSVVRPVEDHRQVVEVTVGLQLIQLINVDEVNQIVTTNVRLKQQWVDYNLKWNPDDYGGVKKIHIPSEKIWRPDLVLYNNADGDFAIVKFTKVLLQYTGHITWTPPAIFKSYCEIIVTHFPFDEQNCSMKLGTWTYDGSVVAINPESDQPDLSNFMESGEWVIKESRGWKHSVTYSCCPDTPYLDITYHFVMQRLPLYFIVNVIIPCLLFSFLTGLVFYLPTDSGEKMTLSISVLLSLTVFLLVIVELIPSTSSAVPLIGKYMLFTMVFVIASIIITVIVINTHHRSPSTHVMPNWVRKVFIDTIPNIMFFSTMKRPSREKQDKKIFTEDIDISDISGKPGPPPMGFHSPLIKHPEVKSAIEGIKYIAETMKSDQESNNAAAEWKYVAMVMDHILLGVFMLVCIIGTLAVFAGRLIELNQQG
Nicotinic acetylcholine receptor alpha-1/beta-1, sequence (P11230 whole entry): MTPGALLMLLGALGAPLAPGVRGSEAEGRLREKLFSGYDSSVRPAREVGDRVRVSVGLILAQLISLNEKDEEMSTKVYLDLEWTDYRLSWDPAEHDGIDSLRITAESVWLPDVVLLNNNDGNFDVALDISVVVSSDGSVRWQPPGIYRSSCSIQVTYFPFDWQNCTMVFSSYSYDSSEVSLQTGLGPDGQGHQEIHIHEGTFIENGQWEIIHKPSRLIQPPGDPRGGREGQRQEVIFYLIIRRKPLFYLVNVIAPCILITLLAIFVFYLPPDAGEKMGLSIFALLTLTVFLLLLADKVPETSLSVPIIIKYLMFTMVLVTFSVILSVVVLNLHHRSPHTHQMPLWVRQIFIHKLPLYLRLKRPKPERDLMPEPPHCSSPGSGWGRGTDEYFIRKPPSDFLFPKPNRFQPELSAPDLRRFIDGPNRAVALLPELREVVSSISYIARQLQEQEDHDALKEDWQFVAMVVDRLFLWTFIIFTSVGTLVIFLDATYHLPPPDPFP
Outline: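 86Rb+ efflux from human nAChR subtypes naturally or heterologously expressed in human cell lines. Cells were stimulated with a subtype-specific EC80–EC90 concentration of the full agonist carbamylcholine, alone or with test ligand (log molar series). Specific efflux was expressed as percent of control. IC50 values are means from three independent experiments; SEM is given as a multiplication/division factor.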

[3] = species: Mus musculus; assay: Effect on behavioral activity in ICR mouse assessed as inhibition of nicotine-induced locomotory response; assay type: functional; outline: as §1
[4] = target: Sodium-dependent dopamine transporter (Homo sapiens, UniProt Q01959); assay: Inhibition of human DAT in HEK293 cells assessed as inhibition of [3H]dopamine uptake; assay type: cell-based
Sodium-dependent dopamine transporter, sequence (Q01959 whole entry): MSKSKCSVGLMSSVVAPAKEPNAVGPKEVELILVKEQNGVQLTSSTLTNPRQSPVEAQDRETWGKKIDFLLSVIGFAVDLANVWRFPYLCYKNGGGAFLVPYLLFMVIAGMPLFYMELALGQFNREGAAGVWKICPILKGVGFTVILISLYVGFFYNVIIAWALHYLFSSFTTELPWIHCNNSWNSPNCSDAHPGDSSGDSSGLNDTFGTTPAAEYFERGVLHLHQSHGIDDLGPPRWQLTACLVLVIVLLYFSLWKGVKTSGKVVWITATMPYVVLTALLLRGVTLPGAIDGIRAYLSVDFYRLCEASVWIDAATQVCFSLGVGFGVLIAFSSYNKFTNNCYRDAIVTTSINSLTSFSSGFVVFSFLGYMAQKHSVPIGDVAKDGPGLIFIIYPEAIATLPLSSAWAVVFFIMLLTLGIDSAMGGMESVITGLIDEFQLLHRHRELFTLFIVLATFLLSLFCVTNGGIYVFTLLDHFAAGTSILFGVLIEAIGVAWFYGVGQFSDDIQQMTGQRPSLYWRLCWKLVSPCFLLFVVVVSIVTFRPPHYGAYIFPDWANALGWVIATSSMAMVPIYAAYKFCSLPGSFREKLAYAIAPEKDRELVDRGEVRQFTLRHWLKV
Outline: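 [3H]DA, [3H]NE or [3H]5HT uptake was measured by the corresponding human transporter stably expressed in HEK-293 cells. Values are mean ± standard error of three independent experiments, each run in triplicate.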

[5] = species: Mus musculus; assay: Antinociceptive activity in ICR mouse assessed as inhibition of nicotine-induced response by hotplate test; assay type: functional; outline: as §1
[6] = species: Mus musculus; assay: Antinociceptive activity in ICR mouse assessed as inhibition of nicotine-induced response by tail flick test; assay type: functional; outline: as §1

SMILES	AD50 [1] [mg/kg]	IC50 [2] [µM]	AD50 [3] [mg/kg]	IC50 [4] [µM]	AD50 [5] [mg/kg]	AD50 [6] [mg/kg]
C[C@@H]1N(C)C(C)(C)CO[C@@]1(O)c1cccc(Cl)c1	>20	21	3.8	0.23	>20	0.13
C[C@H]1NC(C)(C)CO[C@]1(O)c1cccc(Cl)c1	>20		>20		3.9	1.26
C[C@@H]1NC(C)(C)CO[C@@]1(O)c1cccc(Br)c1	>20	7.3	2.1	0.044	>20	0.006
CCC[C@@H]1NC(C)(C)CO[C@@]1(O)c1cccc(Cl)c1	>20		0.49		>20	0.017
